Reference: ChEMBL document CHEMBL1124478, “Cardiotonic agents. 5. Fragments from the heterocycle-phenyl-imidazole pharmacophore” (J Med Chem, 1989)

Columns and labels:
[1] = Inhibition of crude canine cardiac c-AMP phosphodiesterase; design: species or system Canis lupus familiaris
How it was run: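 Crude cAMP phosphodiesterase came from canine cardiac tissue homogenates. IC50 (μM) is the mean of at least three determinations, with ranges within ±10%. Where 50% inhibition was not reached at 100 μM, the percent inhibition at 100 μM drug was recorded instead.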

[2] = species on record: Mustela putorius furo; assay: 20% increase in contractile force (CF) of ferret papillary muscle; format: functional, Muscle tissue
How it was run: (§1)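 Isolated ferret papillary muscle in vitro. Value is the drug concentration (μM) giving a 20% rise in contractile force, the mean of at least two determinations, with ranges within ±10%. NR means that level was not reached at 100 μM. Responses were also tested with 1 μM propranolol and, for some compounds, 10 μM cimetidine.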

[3] = system: cAMP phosphodiesterase (Canis familiaris); assay: Inhibition of crude canine cardiac c-AMP phosphodiesterase at 100 uM; settings: Canis lupus familiaris
[4] = species on record: Mustela putorius furo; assay: Increase in contractile force (CF) of ferret papillary muscle; NR = not reached at 100 uM; format: functional; settings: Muscle tissue; how it was run: as §1

IC50 [1] [µM] | inhibition [3] [%] | Structure (SMILES) | C20 [2] [µM] | C20 [4]
54 | – | CCc1[nH]c(O)nc1C(=O)c1ccccc1 | 2 | –
– | 10 | CCc1[nH]c(O)nc1C(=O)OC | – | Not reached
2 | – | CCc1[nH]c(O)nc1C(=O)c1ccc(-n2ccnc2)cc1 | 0.05 | –
– | 5 | CCc1[nH]c(O)nc1C(=O)NCCCn1ccnc1 | – | Not reached
– | 25 | CCc1[nH]c(O)nc1C(=O)NCCc1c[nH]cn1 | 10 | –

Further lines, the compound ahead of its results:

Structure (SMILES) | IC50 [1] [µM] | inhibition [3] [%] | C20 [2] [µM] | C20 [4]
Cc1nc(O)c(C#N)c(NCCc2c[nH]cn2)n1 | 4 | – | 0.2 | –
CC(=O)c1ccc(-n2ccnc2C)cc1 | – | 15 | 25 | –
O=C1CCc2cc(-n3ccnc3)ccc2N1 | 71 | – | 1.6 | –
Cc1nc(=O)c(C#N)c(NCc2cccnc2)[nH]1 [PELRINONE] | 4 | – | 0.2 | –
CCc1[nH]c(O)nc1C(=O)c1ccc(-n2ccnc2C)cc1 | – | – | 0.7 | –
COc1ccc(C(=O)N2CCN(c3ccc4c(c3)CCC(=O)N4)CC2)cc1OC [VESNARINONE] | 32 | – | 2.3 | –
